According to ChEMBL document CHEMBL3792366, “Role of disulfide linkage in action of bis(dialkylaminethiocarbonyl)disulfides as potent double-Edged microbicidal spermicide: Design, synthesis and biology” (Eur J Med Chem, 2016):
≈ marks a conversion by molar mass, not a printed value.

What was measured:
[1] = Spermicidal activity in human sperms assessed as motility measured within 30 secs by phase contrast microscopy; format: functional, Sperm
How it was run: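 Liquefied human semen (0.05 mL) was added to 0.25 mL test solution and vortexed 10 s at low speed. Motile sperm were scored visually under phase contrast in five fields within 30 s; assays in triplicate; MEC = minimum effective concentration.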

Candida albicans = assay: Antifungal activity against Candida albicans after 48 hrs by broth microdilution method; format: functional
How it was run: (§1)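 NCCLS broth microdilution in RPMI 1640 buffered with MOPS; starting inoculum 1–5 × 10^3 CFU/mL; plates incubated at 35 °C; MIC read after 48 h.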

Cryptococcus neoformans = assay: Antifungal activity against Cryptococcus neoformans after 48 hrs by broth microdilution method; format: functional; how it was run: as §1
Sporothrix schenckii = assay: Antifungal activity against Sporothrix schenckii after 48 hrs by broth microdilution method; format: functional; how it was run: as §1
[2] = test system: Trichophyton mentagrophytes; assay: Antifungal activity against Trichophyton mentagrophytes after 48 hrs by broth microdilution method; format: functional; how it was run: as §1
Candida parapsilosis = assay: Antifungal activity against Candida parapsilosis ATCC 22019 after 48 hrs by broth microdilution method; format: functional; conditions: Lodderomyces parapsilosis, ATCC 22019, 48 h; how it was run: as §1
Trichomonas vaginalis [3] = assay: Antitrichomonas activity against trophozoite stage of Trichomonas vaginalis clinical isolate assessed as cell viability under anaerobic condition after 48 hrs by trypan blue exclusion assay; format: functional
How it was run: (§2)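 Log-phase T. vaginalis grown in TYM with 10% FCS, vitamin mix and penicillin/streptomycin at 37 °C. Compounds were made as 100 µg/mL DMSO stocks and serially diluted in TYM down to 0.1 µg/mL; DMSO/TYM served as vehicle. Parasites were incubated anaerobically at 37 °C, and viability was checked by trypan blue exclusion from 3 to 48 h. MIC = lowest concentration killing all cells by 48 h; each test was repeated three times.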

Trichomonas vaginalis [4] = assay: Antitrichomonas activity against metronidazole-resistant trophozoite stage of Trichomonas vaginalis ATCC 50143 assessed as cell viability under anaerobic condition after 48 hrs by trypan blue exclusion assay; format: functional; conditions: ATCC 50143, 48 h; how it was run: as §2
Trichomonas vaginalis [5] = assay: Potency index, ratio of metronidazole MIC to compound MIC for metronidazole-resistant trophozoite stage of Trichomonas vaginalis ATCC 50143; format: functional

Question: With `N#CCCCN1CCN(C(=S)SCCCSC(=S)N2CCN(CCCC#N)CC2)CC1` as the molecule, how does the MEC [1] read?
Answer: 0.5%

Question: What does the source list for `S=C(SSC(=S)N1CCOCC1)N1CCOCC1`?
Answer: MEC [1]: 0.1%; MIC (Candida albicans): 76.9 µM (≈ 25 µg/mL); MIC (Cryptococcus neoformans): 38.4 µM (≈ 12.5 µg/mL); MIC (Sporothrix schenckii): 76.9 µM (≈ 25 µg/mL); MIC [2]: 38.4 µM (≈ 12.5 µg/mL); MIC (Candida parapsilosis): 76.9 µM (≈ 25 µg/mL); MIC (Trichomonas vaginalis [3]): 9.6 µM (≈ 3.12 µg/mL); MIC (Trichomonas vaginalis [4]): 9.6 µM (≈ 3.12 µg/mL); Ratio (Trichomonas vaginalis [5]): 16

Question: With `C=CCN1CCN(C(=S)SCCSC(=S)N2CCN(CC=C)CC2)CC1` as the molecule, how does the MEC [1] read?
Answer: 0.5%

Question: With `S=C(SCCN1CCCCC1)N1CCN(C(=S)SSC(=S)N2CCN(C(=S)SCCN3CCCCC3)CC2)CC1` as the molecule, how does the MEC [1] read?
Answer: 0.5%

Question: And the MIC (Candida albicans)?
Answer: > 71.7 µM

Question: And the MIC (Cryptococcus neoformans)?
Answer: > 71.7 µM

Question: What about the MIC (Sporothrix schenckii) of the same molecule?
Answer: > 71.7 µM

Question: What about the MIC [2] of the same molecule?
Answer: > 71.7 µM

Question: And the MIC (Candida parapsilosis)?
Answer: > 71.7 µM

Question: And the MIC (Trichomonas vaginalis [3])?
Answer: > 143 µM

Question: And the MIC (Trichomonas vaginalis [4])?
Answer: > 143 µM

Question: For `S=C(SCCN1CCOCC1)N1CCN(C(=S)SSC(=S)N2CCN(C(=S)SCCN3CCOCC3)CC2)CC1`, which MEC [1] is on record?
Answer: 0.5%

Question: And the MIC (Candida albicans)?
Answer: > 71.3 µM

Question: What about the MIC (Cryptococcus neoformans) of the same molecule?
Answer: > 71.3 µM

Question: What about the MIC (Sporothrix schenckii) of the same molecule?
Answer: > 71.3 µM

Question: What about the MIC [2] of the same molecule?
Answer: > 71.3 µM

Question: And the MIC (Candida parapsilosis)?
Answer: > 71.3 µM

Question: What about the MIC (Trichomonas vaginalis [3]) of the same molecule?
Answer: > 142 µM

Question: And the MIC (Trichomonas vaginalis [4])?
Answer: > 142 µM

Question: Which results are given for `S=C(SSC(=S)N1CCN(c2ccccn2)CC1)N1CCN(c2ccccn2)CC1`?
Answer: MEC [1]: 1%; MIC (Candida albicans): > 104 µM; MIC (Cryptococcus neoformans): 104 µM (≈ 49.6 µg/mL); MIC (Sporothrix schenckii): 104 µM (≈ 49.6 µg/mL); MIC [2]: 52.4 µM (≈ 25 µg/mL); MIC (Candida parapsilosis): > 104 µM; MIC (Trichomonas vaginalis [3]): > 209 µM; MIC (Trichomonas vaginalis [4]): > 209 µM

Question: For `CCCCSC(=S)N1CCN(C(=S)SSC(=S)N2CCN(C(=S)SCCCC)CC2)CC1`, which MEC [1] is on record?
Answer: >1%

Question: What about the MIC (Candida albicans) of the same molecule?
Answer: > 85.1 µM

Question: What about the MIC (Cryptococcus neoformans) of the same molecule?
Answer: 85.1 µM (≈ 50 µg/mL)

Question: What about the MIC (Sporothrix schenckii) of the same molecule?
Answer: 85.1 µM (≈ 50 µg/mL)

Question: And the MIC [2]?
Answer: 42.5 µM (≈ 24.9 µg/mL)

Question: What about the MIC (Candida parapsilosis) of the same molecule?
Answer: 42.5 µM (≈ 24.9 µg/mL)

Question: What about the MIC (Trichomonas vaginalis [3]) of the same molecule?
Answer: > 170 µM

Question: And the MIC (Trichomonas vaginalis [4])?
Answer: > 170 µM

Question: For `C=CCN1CCN(C(=S)SCSC(=S)N2CCN(CC=C)CC2)CC1`, which MEC [1] is on record?
Answer: 1%

Question: For `CCCCCCCCSC(=S)N1CCN(C(=S)SSC(=S)N2CCN(C(=S)SCCCCCCCC)CC2)CC1`, which MEC [1] is on record?
Answer: 1%

Question: And the MIC (Candida albicans)?
Answer: 35.7 µM (≈ 25 µg/mL)

Question: What about the MIC (Cryptococcus neoformans) of the same molecule?
Answer: 35.7 µM (≈ 25 µg/mL)

Question: And the MIC (Sporothrix schenckii)?
Answer: 35.7 µM (≈ 25 µg/mL)

Question: What about the MIC [2] of the same molecule?
Answer: > 71.5 µM

Question: And the MIC (Candida parapsilosis)?
Answer: > 71.5 µM

Question: And the MIC (Trichomonas vaginalis [3])?
Answer: 89.4 µM (≈ 62.5 µg/mL)

Question: What about the MIC (Trichomonas vaginalis [4]) of the same molecule?
Answer: > 143 µM

Question: For `CCCSC(=S)N1CCN(CCCC#N)CC1`, which MEC [1] is on record?
Answer: >1%

Question: With `CCCCN1CCN(C(=S)SCCCSC(=S)N2CCN(CCCC)CC2)CC1` as the molecule, how does the MEC [1] read?
Answer: 0.5%

Question: For `Fc1ccc(N2CCN(C(=S)SSC(=S)N3CCN(c4ccc(F)cc4)CC3)CC2)cc1`, which MEC [1] is on record?
Answer: >1%

Question: What about the MIC (Candida albicans) of the same molecule?
Answer: 97.8 µM (≈ 49.9 µg/mL)

Question: And the MIC (Cryptococcus neoformans)?
Answer: > 97.8 µM

Question: And the MIC (Sporothrix schenckii)?
Answer: 97.8 µM (≈ 49.9 µg/mL)

Question: What about the MIC [2] of the same molecule?
Answer: 97.8 µM (≈ 49.9 µg/mL)

Question: What about the MIC (Candida parapsilosis) of the same molecule?
Answer: > 97.8 µM

Question: What about the MIC (Trichomonas vaginalis [3]) of the same molecule?
Answer: > 195 µM

Question: And the MIC (Trichomonas vaginalis [4])?
Answer: > 195 µM

Question: Which results are given for `S=C(SSC(=S)N1CCCCC1)N1CCCCC1` [BIS(PIPERIDINYLTHIOCARBONYL)DISULFIDE]?
Answer: MEC [1]: 1%; MIC (Candida albicans): 9.7 µM (≈ 3.11 µg/mL); MIC (Cryptococcus neoformans): 2.4 µM (≈ 0.769 µg/mL); MIC (Sporothrix schenckii): 38.9 µM (≈ 12.5 µg/mL); MIC [2]: 19.4 µM (≈ 6.22 µg/mL); MIC (Candida parapsilosis): 38.9 µM (≈ 12.5 µg/mL); MIC (Trichomonas vaginalis [3]): 155 µM (≈ 49.7 µg/mL); MIC (Trichomonas vaginalis [4]): 155 µM (≈ 49.7 µg/mL)

Question: For `Cc1ccc(S(=O)(=O)N2CCN(C(=S)SSC(=S)N3CCN(S(=O)(=O)c4ccc(C)cc4)CC3)CC2)cc1`, which MEC [1] is on record?
Answer: >1%

Question: What about the MIC (Candida albicans) of the same molecule?
Answer: > 76.5 µM

Question: What about the MIC (Cryptococcus neoformans) of the same molecule?
Answer: > 76.5 µM

Question: What about the MIC (Sporothrix schenckii) of the same molecule?
Answer: 76.5 µM (≈ 48.3 µg/mL)

Question: And the MIC [2]?
Answer: 76.5 µM (≈ 48.3 µg/mL)

Question: What about the MIC (Candida parapsilosis) of the same molecule?
Answer: > 76.5 µM

Question: And the MIC (Trichomonas vaginalis [3])?
Answer: > 153 µM

Question: What about the MIC (Trichomonas vaginalis [4]) of the same molecule?
Answer: > 153 µM

Question: Which MEC [1] does the source give for `CCCCCCCCCCSC(=S)N1CCN(C(=S)SSC(=S)N2CCN(C(=S)SCCCCCCCCCC)CC2)CC1` here?
Answer: 1%

Question: What about the MIC (Candida albicans) of the same molecule?
Answer: 66.2 µM (≈ 50 µg/mL)

Question: What about the MIC (Cryptococcus neoformans) of the same molecule?
Answer: 33.1 µM (≈ 25 µg/mL)

Question: And the MIC (Sporothrix schenckii)?
Answer: 66.2 µM (≈ 50 µg/mL)

Question: What about the MIC [2] of the same molecule?
Answer: > 66.2 µM

Question: What about the MIC (Candida parapsilosis) of the same molecule?
Answer: 66.2 µM (≈ 50 µg/mL)

Question: And the MIC (Trichomonas vaginalis [3])?
Answer: > 132 µM

Question: And the MIC (Trichomonas vaginalis [4])?
Answer: > 132 µM

Question: For `CN1CCN(C(=S)SCCCSC(=S)N2CCN(C)CC2)CC1`, which MEC [1] is on record?
Answer: 0.5%

Question: With `CCCCN1CCN(C(=S)SCCSC(=S)N2CCN(CCCC)CC2)CC1` as the molecule, how does the MEC [1] read?
Answer: 0.5%

Question: For `C=CCN1CCN(C(=S)SCCC)CC1`, which MEC [1] is on record?
Answer: >1%

Question: With `CC(C)(C)OC(=O)N1CCN(C(=S)SSC(=S)N2CCN(C(=O)OC(C)(C)C)CC2)CC1` as the molecule, how does the MEC [1] read?
Answer: >1%

Question: What about the MIC (Candida albicans) of the same molecule?
Answer: > 91.7 µM

Question: What about the MIC (Cryptococcus neoformans) of the same molecule?
Answer: > 91.7 µM

Question: What about the MIC (Sporothrix schenckii) of the same molecule?
Answer: > 91.7 µM

Question: What about the MIC [2] of the same molecule?
Answer: > 91.7 µM

Question: And the MIC (Candida parapsilosis)?
Answer: > 91.7 µM

Question: What about the MIC (Trichomonas vaginalis [3]) of the same molecule?
Answer: > 183 µM

Question: What about the MIC (Trichomonas vaginalis [4]) of the same molecule?
Answer: > 183 µM

Question: With `N#CCCCN1CCN(C(=S)SCSC(=S)N2CCN(CCCC#N)CC2)CC1` as the molecule, how does the MEC [1] read?
Answer: 0.5%

Question: With `CCCCCCCCN1CCN(C(=S)SSC(=S)N2CCN(CCCCCCCC)CC2)CC1` as the molecule, how does the MEC [1] read?
Answer: 0.1%

Question: And the MIC (Candida albicans)?
Answer: 91.4 µM (≈ 50 µg/mL)

Question: And the MIC (Cryptococcus neoformans)?
Answer: 91.4 µM (≈ 50 µg/mL)

Question: What about the MIC (Sporothrix schenckii) of the same molecule?
Answer: 91.4 µM (≈ 50 µg/mL)

Question: And the MIC [2]?
Answer: 91.4 µM (≈ 50 µg/mL)

Question: What about the MIC (Candida parapsilosis) of the same molecule?
Answer: 91.4 µM (≈ 50 µg/mL)

Question: What about the MIC (Trichomonas vaginalis [3]) of the same molecule?
Answer: 182 µM (≈ 99.6 µg/mL)

Question: What about the MIC (Trichomonas vaginalis [4]) of the same molecule?
Answer: 182 µM (≈ 99.6 µg/mL)

Question: Which MEC [1] does the source give for `CN1CCN(C(=S)SCSC(=S)N2CCN(C)CC2)CC1` here?
Answer: 0.5%

Question: Which MEC [1] does the source give for `C=CCN1CCN(C(=S)SCCCCCC)CC1` here?
Answer: >1%
